From ChEMBL document CHEMBL3414539, “Quantum chemistry calculation-aided structural optimization of combretastatin A-4-like tubulin polymerization inhibitors: improved stability and biological activity” (J Med Chem, 2015)

Legend:
[1] = test system: HT-29; test: Growth inhibition of human HT-29 cells by MTT assay; type: functional, cell-based
How it was run: (§1)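 MTT assay in SKOV3 ovarian and HT-29 colon carcinoma cells, absorbance read at 570 nm. Triplicate wells in at least three independent assays; average IC50 reported.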

[2] = test system: SK-OV-3; test: Growth inhibition of human SKOV3 cells by MTT assay; type: functional, cell-based; how it was run: as §1
[3] = Stability assessed as cis-trans isomerization equilibrium by mesuring remaining compound level at 1.5 x 10^-2 M exposed to UV-visible light irradiation after 1.5 hrs by LC-HRMS method; type: physicochemical; settings: read-out: Stability
[4] = Stability assessed as cis-trans isomerization equilibrium by mesuring remaining compound level at 1.5 x 10^-2 M exposed to UV-visible light irradiation after 22 hrs by LC-HRMS method; type: physicochemical; settings: read-out: Stability
[5] = Stability assessed as cis-trans isomerization equilibrium at 1.5 x 10^-2 M under natural light conditions after 7 days by LC-HRMS method; type: physicochemical; settings: 168 h, 15000 µM
[6] = test system: HT-29; test: Antitumor activity against human HT-29 cells xenografted in BALB/c mouse assessed as reduction in tumor volume at 50 mg/kg, ip administered once daily for 18 days; type: functional; settings: route intraperitoneal
How it was run: (§2)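 Female BALB/c nude mice (18–20 g) bearing HT-29 xenografts of around 100 mm³, randomized into six animals/treatment and twelve controls. Drug or vehicle given ip once a day for 18 days. Tumor volume and body weight recorded on d0 and d18. T/C (%) derived from relative tumor volume (Vt/Vo). Body weight change given as mean in g.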

[7] = test system: Mus musculus; test: Toxicity in human HT-29 cells xenografted BALB/c mouse assessed as change in body weight at 50 mg/kg, ip administered once daily for 18 days (reference value: 2.5 g); type: organism-based; design: dose 50 mg/kg, route intraperitoneal; settings: in vivo, 432 h
[8] = target: Tubulin (Bos taurus, UniProt Q6B856+Q862L2+Q862F3); test: Inhibition of bovine brain tubulin polymerization incubated for 60 mins by microplate reader based turbidimetry
[9] = test system: HT-29; test: Antitumor activity against human HT-29 cells xenografted in BALB/c mouse assessed as reduction in tumor volume at 50 and 150 mg/kg, ip administered once daily and measured on day 18; type: functional, organism-based; design: dose 150 mg/kg; how it was run: as §2
[10] = test system: HT-29; test: Antitumor activity against human HT-29 cells xenografted in BALB/c mouse assessed as reduction in tumor volume at 150 mg/kg, ip administered once daily for 18 days; type: functional; settings: route intraperitoneal; how it was run: as §2
[11] = test system: Mus musculus; test: Toxicity in human HT-29 cells xenografted BALB/c mouse assessed as change in body weight at 150 mg/kg, ip administered once daily for 18 days (reference value: 2.5 g); type: organism-based; design: dose 150 mg/kg, route intraperitoneal; settings: in vivo, 432 h; how it was run: as §2

Structure (SMILES) | IC50 [1] [nM] | IC50 [2] [nM] | remaining at 1.5 h, 15000 µM [3] [%] | IC50 [8] [nM] | also measured
COc1ccc(/C=C2\c3cc(OC)c(OC)c(OC)c3CC[C@@H]2O)cc1[N+](=O)[O-] | 1590 | 4640 | – | – | –
COc1ccc(/C=C2\c3cc(OC)c(OC)c(OC)c3CC[C@H]2O)cc1N | 910 | 1870 | – | – | –
COc1ccc(/C=C\c2cc(OC)c(OC)c(OC)c2)cc1O [COMBRETASTATIN A4] | 1 | 1 | 99.1 | – | remaining at 22 h, 15000 µM [4]: 84%; Stability [5]: Stable; T/C [6]: 52%; Activity [7]: 1.7 g
COc1ccc(/C=C2\c3cc(OC)c(OC)c(OC)c3CC[C@H]2O)cc1 | 2600 | 3780 | 99.1 | > 10000 | remaining at 22 h, 15000 µM [4]: 93%; Stability [5]: Stable
COc1ccc(/C=C2\c3cc(OC)c(OC)c(OC)c3CC[C@@H]2O)cc1C | 2560 | 730 | – | – | –
COc1ccc2c(c1)CC[C@@H](O)/C2=C/c1cc(OC)c(OC)c(OC)c1 | 900 | 2020 | 99.2 | > 10000 | remaining at 22 h, 15000 µM [4]: 92%; Stability [5]: Stable
COc1ccc(/C=C2\c3cc(OC)c(OC)c(OC)c3CC[C@H]2O)cc1[N+](=O)[O-] | > 10000 | > 10000 | – | – | –
COc1ccc(/C=C2\c3cc(OC)c(OC)c(OC)c3CC[C@@H]2O)cc1 | 2460 | 7030 | 99.4 | > 10000 | remaining at 22 h, 15000 µM [4]: 92.6%; Stability [5]: Stable
COc1ccc(/C=C2\c3cc(OC)c(OC)c(OC)c3CC[C@H]2O)cc1C | 3970 | 1340 | – | – | –

More lines, main results first:

IC50 [1] [nM] | IC50 [2] [nM] | remaining at 1.5 h, 15000 µM [3] [%] | IC50 [8] [nM] | Structure (SMILES) | also measured
260 | 1060 | – | – | COc1ccc(/C=C2\c3cc(OC)c(OC)c(OC)c3CC[C@@H]2O)cc1O | –
160 | 740 | – | – | COc1ccc(/C=C2\c3cc(OC)c(OC)c(OC)c3CC[C@@H]2O)cc1N | –
5 | 20 | – | – | COc1ccc(/C=C2\c3cc(OC)c(OC)c(OC)c3CC[C@@H]2O)cc1C#N | –
3 | 1 | – | 5700 | COc1ccc(/C=C2\c3cc(OC)c(OC)c(OC)c3CC[C@@H]2O)cc1F | –
130 | 2 | 52.8 | 3930 | COc1ccc2c(c1)CCC(=O)/C2=C/c1cc(OC)c(OC)c(OC)c1 | –
790 | 1590 | – | – | COc1ccc(/C=C2\c3cc(OC)c(OC)c(OC)c3CC[C@H]2O)cc1O | –
220 | 720 | – | – | COc1ccc(/C=C2\c3cc(OC)c(OC)c(OC)c3CC[C@H]2O)cc1F | –
550 | 1920 | – | – | COc1ccc(/C=C2\c3cc(OC)c(OC)c(OC)c3CC[C@H]2O)cc1C(N)=O | –
200 | 600 | – | – | COc1ccc(/C=C2\c3cc(OC)c(OC)c(OC)c3CC[C@H]2O)cc1C#N | –
1 | 1 | 98.9 | 410 | COc1ccc2c(c1)CC[C@H](O)/C2=C/c1cc(OC)c(OC)c(OC)c1 | remaining at 22 h, 15000 µM [4]: 90.2%; Stability [5]: Stable; inhibition [9]: Dose-dependent effect; T/C [10]: 37%; T/C [6]: 61%; Activity [11]: 1.8 g; Activity [7]: 2.3 g
550 | 1440 | – | – | COc1ccc(/C=C2\c3cc(OC)c(OC)c(OC)c3CC[C@@H]2O)cc1C(N)=O | –
